Measured values as given in article PMC10793096 (Acta Pharmaceutica Sinica. B, 2023).
Where two headings read alike, the source gives them in different places.

Tests used:
[1] = system: MRC-5 (human lung fibroblasts, non-cancerous); settings: read-out: IC50 MRC-5; taken from the literature; cited from earlier work
[2] = system: MCF-7 (human breast adenocarcinoma) cell line; assay: Colorimetric MTT cytotoxicity assay, MCF-7; assay type: cell-based; settings: for IC50: Homo sapiens
[3] = system: CT26 (murine colon carcinoma) cell line; assay: Colorimetric MTT cytotoxicity assay, CT26; assay type: cell-based
[4] = system: MRC-5 (human lung fibroblasts, non-cancerous); assay: Colorimetric MTT cytotoxicity assay, MRC-5; assay type: cell-based; settings: MRC5, 72 h, read-out: IC50 MRC-5
How it was run: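 MRC-5 cells from ATCC, trypsinized, seeded at 6000 cells/well (6 × 10^4 cells/mL), grown 24 h, then exposed 72 h to test compound serially diluted in complete medium. Medium replaced with MTT in media (5 mg/mL) for 45 min; formazan dissolved in DMSO, OD at 570 nm. T/C versus untreated cells; IC50 interpolated from concentration-effect curves; ≥3 independent experiments, triplicates per concentration.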

Compound	IC50 [1] [nM]	IC50 ([2]; MCF7, 72 h, read-out: IC50 MCF-7) [nM]	IC50 ([2]; MCF7, read-out: IC50s in both cancer cell lines) [nM]	SF MCF-7 (selectivity factor) ([2]; IC50(MRC-5)/IC50(MCF-7))	SF CT26 (selectivity factor) ([3]; IC50(MRC-5)/IC50(CT26))	IC50 ([3]; Mus musculus, CT26, 72 h, read-out: IC50 CT26) [nM]	IC50 [4] [nM]
CC(=O)O[C@H]1C(=O)[C@@]2(C)[C@H]([C@H](OC(=O)c3ccccc3)[C@]3(O)C[C@H](OC(=O)[C@H](O)[C@@H](NC(=O)c4ccccc4)c4ccccc4)C(C)=C1C3(C)C)[C@]1(OC(C)=O)CO[C@@H]1C[C@@H]2O [Paclitaxel]	2.61	–	–	–	–	–	–
C=C(C)[C@H]1CC[C@@]2(C)CC[C@]3(C)C[C@H]4[C@@H](C)CC(=O)[C@H]4/C(C=O)=C\C[C@H]3[C@H]12 [compound 1, Variecolin]	–	1400 ± 300	1000 to 8000	0.8	1.1	1000 ± 300	1100 ± 200
